Here are results for 1 molecule from PubChem BioAssay AID1257 (The Scripps Research Institute Molecular Screening Center, 2008).

The other results are listed elsewhere or left out. Unmarked numbers belong to inactive results.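 Rule for the calls: active = mean inhibition of triplicate wells above the hit cutoff set in the primary screen (cut at about 17% in these data); inactive = the rest.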

The target in this test is Neuropeptide Y receptor type 2 (Homo sapiens) (UniProt P49146). Kind of test: NPY-Y2 receptor antagonists, retest of hits, confirmation, HEK293-CNG cells, membrane potential fluorescence, triplicate (AID 1257).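 Note: 0% = DMSO with NPY challenge and 100% = BIIE0246 high control.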 The note with it: HEK293 NPY-Y2 CNG channel, at 2.8 µM, active compounds read high. In outline: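 Signal: fluorescence of membrane-potential-sensitive dye; assay system: Y2 HEK293-CNG cell line; also added: NPY 8 nM plus isoproterenol 1 µM, Ro 20-1724 25 µM; control set: BIIE0246 high and DMSO low controls; repeats: three replicates; read-out basis: 30-min to baseline fluorescence ratio, control-normalized; compound: 2.8 µM single dose; schedule: 60 min NPY incubation, room temperature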
Chain of Neuropeptide Y receptor type 2 (Homo sapiens) (P49146 whole entry, looked up): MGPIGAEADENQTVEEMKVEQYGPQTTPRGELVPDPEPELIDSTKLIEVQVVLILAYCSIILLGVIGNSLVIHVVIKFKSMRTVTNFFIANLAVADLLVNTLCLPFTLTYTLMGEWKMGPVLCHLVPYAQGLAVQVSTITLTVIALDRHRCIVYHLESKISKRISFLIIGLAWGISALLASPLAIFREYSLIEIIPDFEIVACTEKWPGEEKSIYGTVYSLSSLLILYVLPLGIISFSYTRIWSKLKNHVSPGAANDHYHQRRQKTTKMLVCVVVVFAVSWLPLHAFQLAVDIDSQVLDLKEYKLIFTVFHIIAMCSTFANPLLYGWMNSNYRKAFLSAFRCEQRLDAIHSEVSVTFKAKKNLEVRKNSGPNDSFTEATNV

One may read the inhibition as the relative decrease from the control value, in per cent. In the case of `O=C(COC(=O)c1ccccc1)Nc1ccc(Cl)cc1C(=O)c1ccccc1`, the inhibition was 15.9%.
